Measured values as given in ChEMBL document CHEMBL4041489, “Meroterpenoids and Chalcone-Lignoids from the Roots of Mimosa diplotricha” (J Nat Prod, 2016).

How the values were obtained:
[1] = Inhibition of rat protein farnesyltransferase pretreated for 15 mins followed by dansyl-Gly-Cys-Val-Leu-Ser-OH substrate addition in presence of farnesyl pyrophosphate measured after 30 mins by fluorescence assay
[2] = system: HepG2; test: Antiproliferative activity against human HepG2 cells measured after 72 hrs by SRB assay; type: functional; conditions: HepG2, 72 h
Summary of the method: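 HepG2 cells from BCRC grown in RPMI 1640 with 10% FBS, nonessential amino acids, penicillin/streptomycin at 37 °C, 5% CO2. Cells were seeded in 10% FBS medium, and a T0 plate was TCA-fixed at 24 h. Compound or DMSO was added for 72 h, then cells were fixed with 10% TCA and stained with 0.4% SRB. Absorbance read at 515 nm; % growth vs T0 and control gave GI50.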

[3] = Inhibition of porcine brain protein farnesyltransferase using p21 ras protein as substrate in presence of [3H]FPP after 1 hr by liquid scintillation counting method; set-up: species or system Sus scrofa

Row | Structure (SMILES) | IC50 [1] | GI50 [2] | IC50 [3]
1 | COC1=CC(=O)[C@@]2(c3cc(=O)c4ccc(OC)cc4o3)[C@H](C[C@]3(C)[C@@H](C(=O)O)CC=C4[C@H]3CCCC4(C)C)C(C)=CC[C@H]2C1=O | 7.5 µM | > 10 µM | –
2 | COC1=CC(=O)[C@@]2(c3cc(=O)c4ccc(O)cc4o3)[C@H](CC=C(C)[C@@H]2C[C@]2(C)[C@@H](C(=O)O)CC=C3[C@H]2CCCC3(C)C)C1=O | 27.9 µM | > 10 µM | –
3 | COC1=CC(=O)[C@@]2(c3cc(=O)c4c(O)cc(O)cc4o3)[C@H](C[C@]3(C)[C@@H](C(=O)O)CC=C4[C@H]3CCCC4(C)C)C(C)=CC[C@H]2C1=O | 8.5 µM | > 10 µM | –
4 | COC1=CC(=O)[C@@]2(c3cc(=O)c4ccc(O)cc4o3)[C@H](C[C@]3(C)[C@@H](C(=O)O)CC=C4[C@H]3CCCC4(C)C)C(C)=CC[C@H]2C1=O | 47 µM | > 10 µM | –

The next compounds have a lower IC50 [1] than those just listed; values first:

Row | IC50 [1] | GI50 [2] | IC50 [3] | Structure (SMILES)
5 | 5 µM | 8.6 µM | – | COC1=CC(=O)[C@@]2(c3cc(=O)c4c(O)cc(OC)cc4o3)[C@H](C[C@]3(C)[C@@H](C(=O)O)CC=C4[C@H]3CCCC4(C)C)C(C)=CC[C@H]2C1=O
6 | 5.1 µM | > 10 µM | – | COC1=CC(=O)[C@@]2(c3cc(=O)c4c(O)cc(O)cc4o3)[C@H](CC=C(C)[C@@H]2C[C@]2(C)[C@@H](C(=O)O)CC=C3[C@H]2CCCC3(C)C)C1=O
7 | 0.1 µM | – | 0.05 to 0.075 µM | CSCC[C@H](NC(=O)c1ccc(NC(=O)[C@@H](N)CS)cc1)C(=O)O
